Laboratory results reported in ChEMBL document CHEMBL1134286, “Novel erythromycin derivatives with aryl groups tethered to the C-6 position are potent protein synthesis inhibitors and active against multidrug-resistant respiratory pathogens” (J Med Chem, 2001).
Converted amounts (≈) assume the structure as drawn.

How the values were obtained:
Format in all cases: functional
Staphylococcus aureus [1] = assay: Minimum inhibitory concentration against Staphylococcus aureus A 5177 MLSB-i
In short: (§1)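 MICs were determined by agar dilution following National Committee for Clinical Laboratory Standards recommendations. Values are in µg/mL.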

Staphylococcus aureus [2] = assay: Minimum inhibitory concentration against Staphylococcus aureus A 5278 MLSB-c; in short: as §1
[3] = Minimum inhibitory concentration against Streptococcus pyogenes PIU2548 efflux; in short: as §1
Streptococcus pneumoniae [4] = assay: Minimum inhibitory concentration against Streptococcus pneumoniae 5649 efflux; in short: as §1
[5] = Minimum inhibitory concentration against Streptococcus pneumoniae 5737 MLSB; in short: as §1
Streptococcus pneumoniae [6] = assay: Minimum inhibitory concentration against Streptococcus pneumoniae ATCC 6303 Ery-S; in short: as §1
[7] = Minimum inhibitory concentration against Streptococcus pyogenes 930MLSB; in short: as §1
Staphylococcus aureus [8] = assay: Minimum inhibitory concentration against Staphylococcus aureus ATCC 6538PEry-S; settings: ATCC 6538P; in short: as §1
[9] = Minimum inhibitory concentration against Streptococcus pyogenes EES 61 Ery-S; in short: as §1
[10] = Minimum inhibitory concentration against Haemophilus influenzae DILL Amp-R; in short: as §1

Row | SMILES | MIC (Staphylococcus aureus [1]) [µg/mL] | MIC (Staphylococcus aureus [2]) [µg/mL] | MIC [3] [µg/mL] | MIC (Streptococcus pneumoniae [4]) [µg/mL] | MIC [5] [µg/mL] | MIC (Streptococcus pneumoniae [6]) [µg/mL] | MIC [7] [µg/mL] | MIC (Staphylococcus aureus [8]) [µg/mL] | MIC [9] [µg/mL] | MIC [10] [µg/mL]
1 | CC[C@H]1OC(=O)[C@H](C)C(=O)[C@H](C)[C@@H](O[C@@H]2O[C@H](C)C[C@H](N(C)C)[C@H]2O)[C@](C)(OC/C=C/c2cnc3ccccc3c2)C[C@@H](C)C(=O)[C@H](C)[C@H]2N(CCN(C)C)C(=O)O[C@]12C | 0.2 (≈ 0.239 µM) | > 100 | 2 (≈ 2.39 µM) | 2 (≈ 2.39 µM) | 4 (≈ 4.78 µM) | 0.125 (≈ 0.149 µM) | 32 (≈ 38.2 µM) | 0.39 (≈ 0.466 µM) | 0.03 (≈ 0.0358 µM) | 8 (≈ 9.56 µM)
2 | CC[C@H]1OC(=O)[C@H](C)C(=O)[C@H](C)[C@@H](O[C@@H]2O[C@H](C)C[C@H](N(C)C)[C@H]2O)[C@](C)(OCCCc2ccccc2)C[C@@H](C)C(=O)[C@H](C)[C@@H](O)[C@]1(C)O | 6.2 (≈ 8.96 µM) | > 100 | 4 (≈ 5.78 µM) | 1 (≈ 1.45 µM) | 32 (≈ 46.2 µM) | 1 (≈ 1.45 µM) | 64 (≈ 92.5 µM) | 6.2 (≈ 8.96 µM) | 0.5 (≈ 0.723 µM) | > 64
3 | CC[C@H]1OC(=O)[C@H](C)C(=O)[C@H](C)[C@@H](O[C@@H]2O[C@H](C)C[C@H](N(C)C)[C@H]2O)[C@](C)(OCCN)C[C@@H](C)C(=O)[C@H](C)[C@@H](O)[C@]1(C)O | 25 (≈ 40.5 µM) | > 100 | 12.5 (≈ 20.3 µM) | – | – | – | > 100 | 25 (≈ 40.5 µM) | 6.2 (≈ 10.1 µM) | –
4 | C=CCO[C@]1(C)C[C@@H](C)C2=NCCN3C(=O)O[C@](C)([C@@H](CC)OC(=O)[C@H](C)C(=O)[C@H](C)[C@H]1O[C@@H]1O[C@H](C)C[C@H](N(C)C)[C@H]1O)[C@H]3[C@H]2C | 1.56 (≈ 2.35 µM) | > 100 | 4 (≈ 6.03 µM) | 0.5 (≈ 0.753 µM) | > 128 | 0.25 (≈ 0.377 µM) | > 128 | 1.56 (≈ 2.35 µM) | 0.25 (≈ 0.377 µM) | 32 (≈ 48.2 µM)
5 | C=CCO[C@]1(C)C[C@@H](C)C(=O)[C@H](C)[C@@H](O)[C@](C)(O)[C@@H](CC)OC(=O)[C@H](C)C(=O)[C@H](C)[C@H]1O[C@@H]1O[C@H](C)C[C@H](N(C)C)[C@H]1O | 50 (≈ 81.5 µM) | > 100 | 32 (≈ 52.1 µM) | 8 (≈ 13 µM) | > 128 | 4 (≈ 6.52 µM) | > 128 | 12.5 (≈ 20.4 µM) | – | > 128
6 | CC[C@H]1OC(=O)[C@H](C)C(=O)[C@H](C)[C@@H](O[C@@H]2O[C@H](C)C[C@H](N(C)C)[C@H]2O)[C@](C)(OCCNCCc2ccccc2)C[C@@H](C)C(=O)[C@H](C)[C@@H](O)[C@]1(C)O | 6.2 (≈ 8.6 µM) | > 100 | 8 (≈ 11.1 µM) | 4 (≈ 5.55 µM) | > 128 | 2 (≈ 2.77 µM) | > 128 | 6.2 (≈ 8.6 µM) | 2 (≈ 2.77 µM) | 64 (≈ 88.8 µM)
7 | CC[C@H]1OC(=O)[C@H](C)C(=O)[C@H](C)[C@@H](O[C@@H]2O[C@H](C)C[C@H](N(C)C)[C@H]2O)[C@](C)(OC/C=C/c2cccc3cccnc23)C[C@@H](C)C(=O)[C@H](C)[C@H]2NC(=O)O[C@@]21C | 0.1 (≈ 0.131 µM) | > 100 | 0.5 (≈ 0.653 µM) | 0.5 (≈ 0.653 µM) | > 32 | 0.03 (≈ 0.0392 µM) | > 32 | 0.2 (≈ 0.261 µM) | 0.03 (≈ 0.0392 µM) | 8 (≈ 10.4 µM)
8 | CC[C@H]1OC(=O)[C@H](C)C(=O)[C@H](C)[C@@H](O[C@@H]2O[C@H](C)C[C@H](N(C)C)[C@H]2O)[C@](C)(OC/C=C/c2cnc3ccccc3c2)C[C@@H](C)C(=O)[C@H](C)[C@H]2N(C)C(=O)O[C@]12C | 0.1 (≈ 0.128 µM) | > 100 | 0.25 (≈ 0.321 µM) | 0.25 (≈ 0.321 µM) | 1 (≈ 1.28 µM) | 0.03 (≈ 0.0385 µM) | 4 (≈ 5.13 µM) | 0.1 (≈ 0.128 µM) | 0.015 (≈ 0.0192 µM) | 4 (≈ 5.13 µM)
9 | CC[C@H]1OC(=O)[C@H](C)C(=O)[C@H](C)[C@@H](O[C@@H]2O[C@H](C)C[C@H](N(C)C)[C@H]2O)[C@](C)(OCC2CC2c2cnc3ccccc3c2)C[C@@H](C)C(=O)[C@H](C)[C@H]2NC(=O)O[C@@]21C (some centres undefined) | 0.05 (≈ 0.0641 µM) | > 100 | 0.25 (≈ 0.321 µM) | 0.5 (≈ 0.641 µM) | 32 (≈ 41 µM) | 0.03 (≈ 0.0385 µM) | 4 (≈ 5.13 µM) | 0.05 (≈ 0.0641 µM) | 0.03 (≈ 0.0385 µM) | –
10 | CC[C@H]1OC(=O)[C@H](C)C(=O)[C@H](C)[C@@H](O[C@@H]2O[C@H](C)C[C@H](N(C)C)[C@H]2O)[C@](C)(OC/C=C/c2ccc3ccccc3c2)C[C@@H](C)C(=O)[C@H](C)[C@H]2NC(=O)O[C@@]21C | 0.1 (≈ 0.131 µM) | > 100 | 1 (≈ 1.31 µM) | 1 (≈ 1.31 µM) | > 128 | 0.015 (≈ 0.0196 µM) | 16 (≈ 20.9 µM) | 0.1 (≈ 0.131 µM) | 0.015 (≈ 0.0196 µM) | 16 (≈ 20.9 µM)
11 | CC[C@H]1OC(=O)[C@H](C)[C@@H](O[C@H]2C[C@@](C)(OC)[C@@H](O)[C@H](C)O2)[C@H](C)[C@@H](O[C@@H]2O[C@H](C)C[C@H](N(C)C)[C@H]2O)[C@](C)(OC/C=C/c2ccccc2)C[C@@H](C)C(=O)[C@H](C)[C@@H](O)[C@]1(C)O | 6.2 (≈ 7.29 µM) | > 100 | 16 (≈ 18.8 µM) | 4 (≈ 4.71 µM) | 32 (≈ 37.6 µM) | 0.06 (≈ 0.0706 µM) | 32 (≈ 37.6 µM) | 0.39 (≈ 0.459 µM) | 0.03 (≈ 0.0353 µM) | 4 (≈ 4.71 µM)
12 | CC[C@H]1OC(=O)[C@H](C)C(=O)[C@H](C)[C@@H](O[C@@H]2O[C@H](C)C[C@H](N(C)C)[C@H]2O)[C@](C)(OCCNCc2ccccc2)C[C@@H](C)C(=O)[C@H](C)[C@@H](O)[C@]1(C)O | 1.56 (≈ 2.21 µM) | > 100 | 4 (≈ 5.66 µM) | 4 (≈ 5.66 µM) | > 64 | 0.25 (≈ 0.354 µM) | > 64 | 3.1 (≈ 4.39 µM) | 0.5 (≈ 0.707 µM) | 16 (≈ 22.6 µM)
13 | CC[C@H]1OC(=O)[C@H](C)C(=O)[C@H](C)[C@@H](O[C@@H]2O[C@H](C)C[C@H](N(C)C)[C@H]2O)[C@](C)(OC/C=C/c2ccc3cccnc3c2)C[C@@H](C)C(=O)[C@H](C)[C@H]2NC(=O)O[C@@]21C | 0.05 (≈ 0.0653 µM) | > 100 | 1 (≈ 1.31 µM) | 0.5 (≈ 0.653 µM) | 4 (≈ 5.22 µM) | 0.03 (≈ 0.0392 µM) | > 128 | 0.05 (≈ 0.0653 µM) | 0.03 (≈ 0.0392 µM) | 4 (≈ 5.22 µM)
14 | CC[C@H]1OC(=O)[C@H](C)C(=O)[C@H](C)[C@@H](O[C@@H]2O[C@H](C)C[C@H](N(C)C)[C@H]2O)[C@](C)(OC/C=C/c2cccnc2)C[C@@H](C)C(=O)[C@H](C)[C@H]2NC(=O)O[C@@]21C | 0.1 (≈ 0.14 µM) | > 100 | 0.5 (≈ 0.698 µM) | 0.5 (≈ 0.698 µM) | > 128 | 0.03 (≈ 0.0419 µM) | > 128 | 0.1 (≈ 0.14 µM) | 0.03 (≈ 0.0419 µM) | 8 (≈ 11.2 µM)
15 | C=CCO[C@]1(C)C[C@@H](C)C(=O)[C@H](C)[C@H]2N(CCN(C)C)C(=O)O[C@]2(C)[C@@H](CC)OC(=O)[C@H](C)C(=O)[C@H](C)[C@H]1O[C@@H]1O[C@H](C)C[C@H](N(C)C)[C@H]1O | 6.2 (≈ 8.73 µM) | > 100 | 4 (≈ 5.63 µM) | 2 (≈ 2.82 µM) | > 128 | 1 (≈ 1.41 µM) | > 128 | 6.2 (≈ 8.73 µM) | 0.5 (≈ 0.704 µM) | 64 (≈ 90.2 µM)
16 | CC[C@H]1OC(=O)[C@H](C)C(=O)[C@H](C)[C@@H](O[C@@H]2O[C@H](C)C[C@H](N(C)C)[C@H]2O)[C@](C)(OCCNCCCc2cnc3ccccc3c2)C[C@@H](C)C(=O)[C@H](C)[C@H]2NC(=O)O[C@@]21C | 0.39 (≈ 0.481 µM) | > 100 | 2 (≈ 2.47 µM) | 2 (≈ 2.47 µM) | 2 (≈ 2.47 µM) | 0.03 (≈ 0.037 µM) | > 100 | 0.2 (≈ 0.247 µM) | 0.03 (≈ 0.037 µM) | 4 (≈ 4.93 µM)
